Results reported in ChEMBL document CHEMBL4138319, “Discovery, Synthesis, Pharmacological Profiling, and Biological Characterization of Brintonamides A-E, Novel Dual Protease and GPCR Modulators from a Marine Cyanobacterium” (J Med Chem, 2018).
Activity calls are given as the source filed them. The calls are words filed in the database; no cut-off is given here. Square brackets hold non-standard residues; d marks the D form. Peptide text beside a SMILES is read from it. * marks the point of attachment. ξ: configuration not given here. X4 = CC[C@H](C)[C@@H](OC(=O)[C@H](Cc1ccccc1)N(C)C)C(=O)*; X3 = CC[C@H](C)[C@@H](OC(=O)/C=C\c1ccccc1)C(=O)*; X5 = CC[C@H](C)[C@@H](OC(=O)C#Cc1ccccc1)C(=O)*; X2 = CC[C@H](C)[C@@H](OC(=O)CCc1ccccc1)C(=O)*; Hmp(2R,3S) = CC[C@H](C)[C@@H](O)C(=O)O; dNMeF = CN[C@H](Cc1ccccc1)C(=O)O; NMeL = CN[C@@H](CC(C)C)C(=O)O; dHiv = CC(C)[C@@H](O)C(=O)O; ξD = NC(CC(=O)O)C(=O)O

Assays:
Kallikrein-7 [1] = molecular target: T1, Kallikrein-7 (Homo sapiens, UniProt P49862); assay: Inhibition of kallikrein 7 (unknown origin) by fluorescence assay
Procedure, shortened: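 Protease panel screen: 10-dose titrations, 3-fold serial dilution from 100 μM, singlet. Protease activity is followed as the time-course rise in fluorescence from a labeled peptide substrate, and the initial linear slope (signal/min) is analysed.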
Target sequence in this assay (P49862 whole entry): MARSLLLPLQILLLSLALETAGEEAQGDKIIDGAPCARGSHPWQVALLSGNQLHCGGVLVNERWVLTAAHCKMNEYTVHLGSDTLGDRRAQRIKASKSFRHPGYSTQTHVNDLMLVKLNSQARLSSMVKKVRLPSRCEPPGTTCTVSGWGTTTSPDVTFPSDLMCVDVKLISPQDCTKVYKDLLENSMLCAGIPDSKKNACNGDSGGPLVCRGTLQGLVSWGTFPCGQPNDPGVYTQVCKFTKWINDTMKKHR

Caspase-14 = molecular target: T2, Caspase-14 (Homo sapiens, UniProt P31944); assay: Inhibition of human caspase 14 using Ac-WEHD-AMC fluorogenic peptide as substrate by fluorescence assay
T2 sequence (P31944 whole entry): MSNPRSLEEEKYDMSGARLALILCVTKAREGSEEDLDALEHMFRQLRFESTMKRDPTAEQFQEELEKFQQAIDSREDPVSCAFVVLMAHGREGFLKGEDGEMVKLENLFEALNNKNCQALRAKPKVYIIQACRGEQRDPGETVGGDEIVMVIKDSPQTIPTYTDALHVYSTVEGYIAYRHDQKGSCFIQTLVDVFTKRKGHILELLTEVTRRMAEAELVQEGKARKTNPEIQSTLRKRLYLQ
Procedure, shortened: (§1)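 Activity followed as a time course of rising fluorescence from a fluorescently labelled peptide substrate. The initial linear slope (signal/min) was used.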

Oxytocin receptor = molecular target: T3, Oxytocin receptor (Homo sapiens, UniProt P30559); assay: Antagonist activity at human OXTR expressed in CHOK1 cells assessed as oxytocin-induced beta-arrestin recruitment pre-incubated for 30 mins before oxytocin stimulation for 90 or 180 mins by chemiluminescence method; type: functional, cell-based
T3 sequence (P30559 whole entry): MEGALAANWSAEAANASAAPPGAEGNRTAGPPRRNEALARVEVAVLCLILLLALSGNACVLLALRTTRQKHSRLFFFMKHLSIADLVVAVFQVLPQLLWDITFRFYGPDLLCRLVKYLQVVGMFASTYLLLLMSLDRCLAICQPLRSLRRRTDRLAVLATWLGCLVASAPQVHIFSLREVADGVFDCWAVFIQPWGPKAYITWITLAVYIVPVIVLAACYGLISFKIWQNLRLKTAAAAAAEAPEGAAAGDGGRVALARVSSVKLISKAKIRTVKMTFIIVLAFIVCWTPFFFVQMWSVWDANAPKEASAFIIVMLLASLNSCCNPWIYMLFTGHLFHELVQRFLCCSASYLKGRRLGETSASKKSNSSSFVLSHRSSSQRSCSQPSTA
Procedure, shortened: (§2)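 PathHunter β-arrestin complementation assay, antagonist mode. Cells co-express ProLink-tagged GPCR and enzyme-acceptor-tagged β-arrestin and are pre-incubated with sample for 30 min at 37 °C or room temperature. Dose-response: 10 points, 3-fold dilutions from 20 μM, in duplicate.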

[2] = molecular target: Atypical chemokine receptor 3 (Homo sapiens, UniProt P25106); assay: Agonist activity at human CXCR7 expressed in CHOK1 cells assessed as induction of beta-arrestin recruitment by chemiluminescence method; type: functional, cell-based
Procedure, shortened: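 PathHunter β-arrestin enzyme-fragment complementation assay in cells stably co-expressing ProLink-tagged GPCR and enzyme-acceptor-tagged β-arrestin. Sample is added to cells and incubated 90 or 180 min at 37 °C or room temperature, with 1% final vehicle. Detection reagent is added for 1 h at room temperature and chemiluminescence is read. % activity is taken relative to vehicle and maximal control ligand. Dose-response: 10 points, 3-fold dilutions from 20 μM, in duplicate.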

MDA-MB-231 [3] = assay: Antiproliferative activity against human MDA-MB-231 cells after 48 hrs by MTT assay; type: functional, cell-based
Procedure, shortened: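 MDA-MB-231 cells are grown in DMEM with 10% FBS and seeded at 10,000 cells/well for 24 h. Cells are then exposed to graded compound concentrations or DMSO for 48 h. Viability is measured by MTT.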

[4] = molecular target: Somatostatin receptor type 3 (Homo sapiens, UniProt P32745); assay: Antagonist activity at human SSTR3 expressed in HEK293 cells assessed as [Tyr1]-somatostatin 14-induced beta-arrestin recruitment pre-incubated for 30 mins before [Tyr1]-somatostatin 14 stimulation for 90 or 180 mins by chemiluminescence method; type: functional, cell-based; procedure, shortened: as §2
Substance-K receptor = molecular target: T4, Substance-K receptor (Homo sapiens, UniProt P21452); assay: Antagonist activity at human TACR2 expressed in CHOK1 cells assessed as substance P-induced beta-arrestin recruitment pre-incubated for 30 mins before substance P stimulation for 90 or 180 mins by chemiluminescence method; type: functional, cell-based; procedure, shortened: as §2
T4 sequence (P21452 whole entry): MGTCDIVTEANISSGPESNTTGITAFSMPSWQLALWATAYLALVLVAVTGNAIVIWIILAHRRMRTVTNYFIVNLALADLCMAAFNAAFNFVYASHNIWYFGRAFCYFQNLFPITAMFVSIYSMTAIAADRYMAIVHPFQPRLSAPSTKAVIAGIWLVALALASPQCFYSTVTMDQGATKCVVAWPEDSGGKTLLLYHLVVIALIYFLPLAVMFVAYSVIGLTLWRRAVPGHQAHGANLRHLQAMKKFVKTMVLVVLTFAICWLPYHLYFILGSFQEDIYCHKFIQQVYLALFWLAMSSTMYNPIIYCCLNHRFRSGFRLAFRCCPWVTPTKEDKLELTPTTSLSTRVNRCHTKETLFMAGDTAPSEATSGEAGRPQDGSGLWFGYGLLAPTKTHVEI

Kallikrein-7 [5] = molecular target: T1, Kallikrein-7; assay: Inhibition of kallikrein 7 (unknown origin) using fluorescently labeled peptide substrate by fluorescence assay
Procedure, shortened: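 KLK7 follow-up: 10-dose titrations, 3-fold serial dilution from 100 μM, in duplicate, with gabexate mesylate as positive control. Fluorescence from the labeled peptide substrate is monitored over time, and the initial linear slope (signal/min) is used to derive IC50.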
Target sequence in this assay (P49862 30-253 limits assumed): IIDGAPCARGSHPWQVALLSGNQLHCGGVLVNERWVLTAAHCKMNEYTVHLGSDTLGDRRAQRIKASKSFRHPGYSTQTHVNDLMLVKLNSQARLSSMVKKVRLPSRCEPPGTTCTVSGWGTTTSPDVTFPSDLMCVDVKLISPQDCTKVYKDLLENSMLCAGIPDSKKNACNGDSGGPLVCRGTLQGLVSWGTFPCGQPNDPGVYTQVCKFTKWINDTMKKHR

[6] = molecular target: T5, C-C chemokine receptor type 10 (Homo sapiens, UniProt P46092); assay: Antagonist activity at human CCR10 expressed in human U2OS cells assessed as inhibition of CCL27-induced beta-arrestin recruitment pre-incubated for 30 mins before CCL27 stimulation for 90 or 180 mins by chemiluminescence method; type: functional, cell-based; procedure, shortened: as §2
T5 sequence (P46092 whole entry): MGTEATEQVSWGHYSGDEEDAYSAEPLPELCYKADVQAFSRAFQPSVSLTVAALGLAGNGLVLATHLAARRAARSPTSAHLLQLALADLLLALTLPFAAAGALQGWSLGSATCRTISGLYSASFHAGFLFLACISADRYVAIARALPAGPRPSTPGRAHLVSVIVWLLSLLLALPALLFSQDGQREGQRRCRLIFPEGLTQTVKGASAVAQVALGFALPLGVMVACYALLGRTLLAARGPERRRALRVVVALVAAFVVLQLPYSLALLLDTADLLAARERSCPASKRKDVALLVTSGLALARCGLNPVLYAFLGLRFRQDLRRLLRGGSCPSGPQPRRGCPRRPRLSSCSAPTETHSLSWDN

MDA-MB-231 [7] = assay: Antiproliferative activity against human MDA-MB-231 cells assessed as reduction in cell viability at 32 uM after 48 hrs by MTT assay; type: functional
Procedure, shortened: (§3)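 MDA-MB-231 cells seeded at 10,000 cells/well in DMEM with 10% FBS and left 24 h, then exposed to compound or DMSO solvent control for 48 h. Viability read by MTT, compared with solvent control.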

MDA-MB-231 [8] = assay: Antiproliferative activity against human MDA-MB-231 cells assessed as reduction in cell viability at 100 uM after 48 hrs by MTT assay; type: functional; procedure, shortened: as §3
MDA-MB-231 [9] = assay: Antimigratory activity against human MDA-MB-231 cells at 10 uM after 48 hrs by transwell migration assay relative to control; type: functional
[10] = Inhibition of chymotrypsin (unknown origin) by fluorescence assay; set-up: species or system Homo sapiens
Kallikrein-7 [11] = molecular target: T1, Kallikrein-7; assay: Mixed type inhibition of kallikrein 7 (unknown origin) using fluorescently labeled peptide substrate by fluorescence assay based Michaelis-Menten kinetic plot analysis
Target sequence in this assay (P49862 30-253 limits assumed): as the sequence (P49862 30-253 limits assumed) above

Chymase = molecular target: T6, Chymase (Homo sapiens, UniProt P23946); assay: Inhibition of chymase (unknown origin) by fluorescence assay; procedure, shortened: as §1
T6 sequence (P23946 whole entry): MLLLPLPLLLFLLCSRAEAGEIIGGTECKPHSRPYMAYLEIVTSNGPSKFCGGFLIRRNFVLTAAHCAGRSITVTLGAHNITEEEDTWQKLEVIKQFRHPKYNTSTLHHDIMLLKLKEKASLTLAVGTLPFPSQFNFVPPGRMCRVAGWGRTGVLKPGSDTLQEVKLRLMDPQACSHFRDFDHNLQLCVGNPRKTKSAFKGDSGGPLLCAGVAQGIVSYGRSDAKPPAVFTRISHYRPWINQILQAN

[12] = Homo sapiens, MDA-MB-231, 48 h, read-out: IC50

Sequence of Atypical chemokine receptor 3 (P25106 whole entry, the tested form may be a part): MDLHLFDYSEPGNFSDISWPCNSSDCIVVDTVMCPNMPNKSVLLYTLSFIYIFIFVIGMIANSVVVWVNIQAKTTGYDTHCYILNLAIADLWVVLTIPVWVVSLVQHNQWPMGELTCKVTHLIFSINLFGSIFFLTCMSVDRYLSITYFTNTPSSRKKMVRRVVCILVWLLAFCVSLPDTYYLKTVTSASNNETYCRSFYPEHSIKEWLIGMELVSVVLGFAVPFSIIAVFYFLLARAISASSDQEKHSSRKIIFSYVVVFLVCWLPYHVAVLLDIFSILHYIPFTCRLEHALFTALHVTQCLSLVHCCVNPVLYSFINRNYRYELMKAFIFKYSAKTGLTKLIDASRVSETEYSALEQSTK
Sequence of Somatostatin receptor type 3 (P32745 whole entry): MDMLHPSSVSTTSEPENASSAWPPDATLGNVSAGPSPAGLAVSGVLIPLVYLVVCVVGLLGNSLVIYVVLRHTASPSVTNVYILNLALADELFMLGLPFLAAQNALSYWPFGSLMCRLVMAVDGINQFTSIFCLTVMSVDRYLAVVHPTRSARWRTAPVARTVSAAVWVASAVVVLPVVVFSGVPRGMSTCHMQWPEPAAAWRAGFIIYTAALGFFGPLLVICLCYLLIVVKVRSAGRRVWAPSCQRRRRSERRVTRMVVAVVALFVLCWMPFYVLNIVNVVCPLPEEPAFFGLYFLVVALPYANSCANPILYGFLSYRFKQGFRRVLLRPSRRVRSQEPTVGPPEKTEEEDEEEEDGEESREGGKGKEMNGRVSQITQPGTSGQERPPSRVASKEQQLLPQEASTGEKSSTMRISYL

| Compound | IC50 (Kallikrein-7 [1]) [µM] | IC50 (Caspase-14) [µM] | IC50 (Oxytocin receptor) [µM] | EC50 [2] [µM] | IC50 (MDA-MB-231 [3]; mda-mb-231) | IC50 [4] [µM] | IC50 (Substance-K receptor) [µM] | inhibition (Kallikrein-7 [5]) | IC50 [6] [µM] | Activity (MDA-MB-231 [7]) [%] | IC50 (MDA-MB-231 [3]; [12]) [µM] | Activity (MDA-MB-231 [8]) [%] | Activity (MDA-MB-231 [9]) | IC50 [10] [µM] | inhibition (Kallikrein-7 [11]) | IC50 (Chymase) [µM] |
| --- | --- | --- | --- | --- | --- | --- | --- | --- | --- | --- | --- | --- | --- | --- | --- | --- |
| CCOC(=O)c1ccc(OC(=O)CCCCCNC(=N)N)cc1 | 20.4 | – | – | – | – | – | – | – | – | – | – | – | – | – | – | – |
| CC[C@H](C)[C@H](N)C(=O)N[C@@H](CCC(=O)O)C(=O)N[C@H](C(=O)NC(C=O)CC(=O)O)[C@@H](C)O (some centres not stated) (H-IET[ξD]-aldehyde) | – | 7.28 | – | – | – | – | – | – | – | – | – | – | – | – | – | – |
| COC(=O)[C@@H]1CCCN1C(=O)[C@@H](Cc1ccccc1)N(C)C(=O)[C@H](C)NC(=O)[C@H](CC(C)C)N(C)C(=O)CNC(=O)[C@@H]1CCCN1C(=O)[C@H](O)C(C)C (H-[dHiv]PG[NMeL]A[dNMeF]P-OMe) | – | – | > 20 | > 20 | Not Active | > 20 | > 20 | Active | > 20 | – | – | – | – | – | – | – |
| CC[C@H](C)[C@@H](OC(=O)CCc1ccccc1)C(=O)N1CCC[C@H]1C(=O)NCC(=O)N(C)[C@@H](CC(C)C)C(=O)N[C@@H](C)C(=O)N(C)[C@H](Cc1ccccc1)C(=O)N1CCC[C@H]1C(=O)OC (X2-PG[NMeL]A[dNMeF]P-OMe) | – | – | 5.32 | 7.81 | – | > 20 | 3.22 | Active | 3.14 | 50 | – | – | – | – | – | – |
| CC[C@H](C)[C@@H](OC(=O)/C=C\c1ccccc1)C(=O)N1CCC[C@H]1C(=O)NCC(=O)N(C)[C@@H](CC(C)C)C(=O)N[C@@H](C)C(=O)N(C)[C@H](Cc1ccccc1)C(=O)N1CCC[C@H]1C(=O)OC (X3-PG[NMeL]A[dNMeF]P-OMe) | – | – | 5.76 | 5.92 | – | > 20 | 4.61 | Active | 2.71 | – | 14.9 | – | – | – | – | – |
| CC[C@H](C)[C@@H](OC(=O)[C@H](Cc1ccccc1)N(C)C)C(=O)N1CCC[C@H]1C(=O)NCC(=O)N(C)[C@@H](CC(C)C)C(=O)N[C@@H](C)C(=O)N(C)[C@H](Cc1ccccc1)C(=O)N1CCC[C@H]1C(=O)OC (X4-PG[NMeL]A[dNMeF]P-OMe) | – | – | > 20 | 10.5 | – | 6.11 | 5.51 | Active | > 20 | – | – | 50 | – | – | – | – |
| CC[C@H](C)[C@@H](OC(=O)C#Cc1ccccc1)C(=O)N1CCC[C@H]1C(=O)NCC(=O)N(C)[C@@H](CC(C)C)C(=O)N[C@@H](C)C(=O)N(C)[C@H](Cc1ccccc1)C(=O)N1CCC[C@H]1C(=O)OC (X5-PG[NMeL]A[dNMeF]P-OMe) | – | – | > 20 | > 20 | – | > 20 | > 20 | Active | > 20 | – | 60 | – | – | – | – | – |
| CC[C@H](C)[C@@H](O)C(=O)N1CCC[C@H]1C(=O)NCC(=O)N(C)[C@@H](CC(C)C)C(=O)N[C@@H](C)C(=O)N(C)[C@H](Cc1ccccc1)C(=O)N1CCC[C@H]1C(=O)OC ({Hmp(2R,3S)}-PG[NMeL]A[dNMeF]P-OMe) | 22.1 | 50.3 | > 20 | > 20 | Not Active | > 20 | > 20 | Active | > 20 | – | – | – | inactive | 8.98 | Active | 101 |
| CC(C)C[C@H](NC(=O)[C@@H](NC(=O)N[C@@H](Cc1ccccc1)C(=O)O)C1CCNC(=N)N1)C(=O)N[C@H](C=O)Cc1ccccc1 (some centres not stated) [CHYMOSTATIN] | – | – | – | – | – | – | – | – | – | – | – | – | – | 0.00031 | – | 0.00936 |
